Here are results for two compounds from PubChem BioAssay AID2363 (The Scripps Research Institute Molecular Screening Center, 2010).

By inhibition is commonly meant the change of the read-out against control, counted positive when it falls.

The test has as its target Protein phosphatase methylesterase 1 (Homo sapiens) (UniProt Q9Y570). The test can be described thus: in situ PME-1 block, PP2A methylation – HeLa cells, demethylated PP2A western blot, orthogonal assay for PME-1 inhibitor project, late-stage follow-up (AID 2363). To be noted: demethylated PP2A western blot chemiluminescence, stronger effect = higher value. Put shortly: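 Test system: Cultured HeLa cells | Reagent: Cellular PP2A as the PME-1 demethylation substrate | Dosing: 5 and 20 µM compound | Schedule: Cell treatment at 37 °C | Measured by: SDS-PAGE immunoblot with HRP antibody against demethylated PP2A C-terminus, chemiluminescence | Measure: % inhibition of PP2A demethylation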

Where [1] appears, read: PP2A demethylation inhibition, at 20 µM.

Chain of Protein phosphatase methylesterase 1 (Homo sapiens) (Q9Y570 whole entry, looked up): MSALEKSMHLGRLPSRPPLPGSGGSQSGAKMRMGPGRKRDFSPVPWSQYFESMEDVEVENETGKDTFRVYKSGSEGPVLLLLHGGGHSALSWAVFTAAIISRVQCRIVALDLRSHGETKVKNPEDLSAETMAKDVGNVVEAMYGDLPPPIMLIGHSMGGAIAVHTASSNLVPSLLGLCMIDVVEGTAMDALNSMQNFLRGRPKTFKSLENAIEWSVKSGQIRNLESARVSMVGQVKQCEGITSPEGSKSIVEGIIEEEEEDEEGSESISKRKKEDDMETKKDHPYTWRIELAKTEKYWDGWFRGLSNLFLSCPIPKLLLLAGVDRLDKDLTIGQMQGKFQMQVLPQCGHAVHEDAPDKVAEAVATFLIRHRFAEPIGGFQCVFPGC

In the case of `N#C/C(=C\c1cccn1S(=O)(=O)c1cccc([N+](=O)[O-])c1)S(=O)(=O)c1ccc(F)cc1`, the inhibition reads like this: under setting [1], 98%; (at 5 µM) 65%.
For the compound `N#C/C(=C\c1cccn1S(=O)(=O)c1cccc(C#N)c1)S(=O)(=O)c1ccc(F)cc1`, the inhibition is 95% under setting [1] and 60% (at 5 µM).
